Source: ChEMBL document CHEMBL4390679 (J Med Chem, 2019)
The source made the active and inactive calls. The calls are words filed in the database; no cut-off is given here. Starred links: 1 amine or outer side, 2 acyl side, 3 side chain; linkers in the order of their positions; H or OH if unused. Positions of bridges follow the written chain, without caps; N, C: chain ends. Non-standard residues stand in square brackets, D forms with d. Residues, ends and D or L forms follow the SMILES beside them. Abu(4-yl) = O=C([C@H](CC[*:3])N[*:1])[*:2]; N(4-F-Bzl)Gly = O=C(O)CNCc1ccc(F)cc1; X1 = O=C(CN(CCCO)[*:1])[*:2]

Key:
Vasopressin V1b receptor = biological target: T1, Vasopressin V1b receptor (Homo sapiens, UniProt P47901); assay: Agonist activity at recombinant human V1b receptor expressed in HEK293 cells assessed as increase in intracellular calcium level measured at 3 secs interval for 5 mins by fura-2/AM dye based micro spectrofluorometric method; format: cell-based
T1 sequence (P47901 whole entry): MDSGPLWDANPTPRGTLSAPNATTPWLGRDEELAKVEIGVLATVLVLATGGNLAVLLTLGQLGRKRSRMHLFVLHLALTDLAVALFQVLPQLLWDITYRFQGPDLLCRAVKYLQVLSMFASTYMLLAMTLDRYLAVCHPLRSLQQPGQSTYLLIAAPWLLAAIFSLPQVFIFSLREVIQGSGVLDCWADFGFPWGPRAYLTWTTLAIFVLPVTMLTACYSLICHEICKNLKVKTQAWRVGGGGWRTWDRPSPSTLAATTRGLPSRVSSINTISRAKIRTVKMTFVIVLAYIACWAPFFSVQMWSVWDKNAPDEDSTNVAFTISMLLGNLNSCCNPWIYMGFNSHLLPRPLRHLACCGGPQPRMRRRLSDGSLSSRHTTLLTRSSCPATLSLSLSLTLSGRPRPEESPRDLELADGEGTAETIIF

Homo sapiens [1] = organism: Homo sapiens; assay: Selectivity ratio of EC50 for recombinant human V1a receptor expressed in HEK293 cells to EC50 for recombinant human OTR expressed in HEK293 cells; format: cell-based
Method in brief: (§1)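 Agonist response measured in HEK-293 cells stably expressing human OTR, V1aR or V1bR, loaded with 1 µM fura-2/AM for 30 min at 37 °C, washed in HEPES-buffered saline pH 7.4. F340/F380 ratio read every 3 s for 5 min at 37 °C, normalized to baseline and to maximal OT (OTR) or AVP (V1aR, V1bR) response; EC50 taken from these curves. n = 3, 20 cells per dish.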

Vasopressin V1a receptor = Vasopressin V1a receptor (Homo sapiens, UniProt P37288); assay: Agonist activity at recombinant human V1a receptor expressed in HEK293 cells assessed as increase in intracellular calcium level measured at 3 secs interval for 5 mins by fura-2/AM dye based micro spectrofluorometric method; format: cell-based
Oxytocin receptor [2] = biological target: T2, Oxytocin receptor (Homo sapiens, UniProt P30559); assay: Agonist activity at recombinant human OTR expressed in HEK293 cells assessed as increase in intracellular calcium level measured at 3 secs interval for 5 mins by fura-2/AM dye based micro spectrofluorometric method; format: functional, cell-based
T2 sequence (P30559 whole entry): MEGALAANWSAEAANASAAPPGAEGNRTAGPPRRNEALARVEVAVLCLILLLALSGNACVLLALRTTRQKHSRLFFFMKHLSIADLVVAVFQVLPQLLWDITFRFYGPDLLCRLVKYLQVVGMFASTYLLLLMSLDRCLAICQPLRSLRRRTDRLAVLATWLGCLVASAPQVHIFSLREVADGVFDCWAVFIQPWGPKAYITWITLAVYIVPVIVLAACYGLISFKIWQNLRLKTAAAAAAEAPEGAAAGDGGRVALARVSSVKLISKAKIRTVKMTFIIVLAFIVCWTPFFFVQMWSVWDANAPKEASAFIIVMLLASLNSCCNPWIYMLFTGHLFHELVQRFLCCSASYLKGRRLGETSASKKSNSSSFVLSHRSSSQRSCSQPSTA

Oxytocin receptor [3] = biological target: T2, Oxytocin receptor; assay: Displacement of [3H]OT from recombinant human OTR expressed in HEK293 cell membranes measured after 1 hr
Homo sapiens [4] = organism: Homo sapiens; assay: Selectivity ratio of EC50 for recombinant human V1b receptor expressed in HEK293 cells to EC50 for recombinant human OTR expressed in HEK293 cells; format: cell-based; method in brief: as §1
[5] = Plasma concentration in Slc:ICR mouse at 100 ng/g, iv measured immediately by LC-MS/MS analysis; format: ADME, organism-based; settings: in vivo
Method in brief: (§2)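 Male ICR mice (30 g) were given 100 ng/g i.v. via the tail vein. Blood was taken by cardiac puncture immediately and at 5, 15 and 30 min; CSF was taken at 30 min or 12 h. Plasma was deproteinized with acetonitrile/methanol 1:1 containing [13C6,15N]OT internal standard and analysed by LC-MS/MS (C8 column, SRM).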

[6] = Half life in Slc:ICR mouse plasma during slow phase at 100 ng/g, iv measured for 15 to 60 mins by LC-MS/MS analysis; format: ADME, organism-based; method in brief: as §2
Mus musculus [7] = assay: Cognition enhancing effect in CD38 knock out Slc:ICR mouse sire model of autism spectrum disorder assessed as latency time to retrieve pups by sires at 0.3 mL, ip administered as single dose measured after 30 mins by parental retrieval test (reference value: 600 sec); format: functional
Mus musculus [8] = assay: Cognition enhancing effect in CD38 knock out Slc:ICR mouse sire model of autism spectrum disorder assessed as decrease in latency time to retrieve pups by sires at 0.3 mL, ip administered as single dose measured after 6 hrs by parental retrieval test; format: functional, organism-based
Mus musculus [9] = assay: Antidepressant-like activity in CD38KOCC Slc:ICR mouse model of autism spectrum disorder assessed as decrease in immobility time at 100 ng/ml, ip administered as single dose for 24 hrs prior to testing measured for last 4 mins of 6 mins test by tail suspension test
Mus musculus [10] = assay: Antidepressant-like activity in CD38KOCC Slc:ICR mouse model of autism spectrum disorder assessed as immobility time at 100 ng/ml, ip administered as single dose for 30 mins prior to testing measured for last 4 mins of 6 mins test by tail suspension test (reference value: 74.2 +/- 2.9 sec); format: functional
Mus musculus [11] = assay: Cognition enhancing effect in CD38KOCC Slc:ICR mouse model of autism spectrum disorder assessed as increase in sucrose consumption over water at 100 ng/ml, ip administered as single dose measured after 24 hrs; format: functional, organism-based
[12] = Half life in Slc:ICR mouse plasma during fast phase at 100 ng/g, iv measured for 15 mins by LC-MS/MS analysis; format: ADME, organism-based; method in brief: as §2
[13] = Stability in mouse plasma assessed as parent compound remaining at 50 ng/ml measured after 2 hrs by LC-MS/MS analysis; format: ADME, cell-free; settings: read-out: Stability
Method in brief: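 Pooled mouse plasma spiked to a final 50 ng/mL was incubated at 37 °C for 1–120 min, quenched with acetonitrile/methanol 1:1 plus internal standard, and analysed by LC-MS/MS. Percent of the initial concentration was calculated; 85–115% was taken as acceptable.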

Chain of Vasopressin V1a receptor (P37288 whole entry): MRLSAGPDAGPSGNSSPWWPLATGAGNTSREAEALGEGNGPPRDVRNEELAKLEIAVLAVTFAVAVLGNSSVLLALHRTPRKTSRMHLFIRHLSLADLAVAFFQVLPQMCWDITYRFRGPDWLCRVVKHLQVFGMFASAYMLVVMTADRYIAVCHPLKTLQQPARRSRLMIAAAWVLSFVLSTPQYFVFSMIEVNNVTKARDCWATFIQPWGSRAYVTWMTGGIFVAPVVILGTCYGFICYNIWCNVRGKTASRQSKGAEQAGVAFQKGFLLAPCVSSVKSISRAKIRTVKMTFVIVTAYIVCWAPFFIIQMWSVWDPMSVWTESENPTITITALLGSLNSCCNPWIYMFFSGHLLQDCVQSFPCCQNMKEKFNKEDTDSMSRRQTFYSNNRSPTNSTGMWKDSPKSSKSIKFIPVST

EC50 (Vasopressin V1b receptor) [nM] | EC50 (Vasopressin V1a receptor) [nM] | EC50 (Oxytocin receptor [2]) [nM] | Ki (Oxytocin receptor [3]) [nM] | Cp [5] [ng/mL] | half-life [6] [min] | half-life [12] [min] | remaining at 2 h, 50 ng/ml [13] [%] | Structure (SMILES) | Ratio EC50 (Homo sapiens [1]) | Ratio EC50 (Homo sapiens [4]) | Time (Mus musculus [7]) [s] | Activity (Mus musculus [8]) | Activity (Mus musculus [9]) | Time (Mus musculus [10]) [s] | Activity (Mus musculus [11])
0.8 | 4 | 0.089 | 0.9 | – | – | – | – | CC[C@H](C)[C@@H]1NC(=O)[C@H](Cc2ccc(O)cc2)NC(=O)[C@@H](N)CCSC[C@@H](C(=O)N(CC(=O)N[C@@H](CC(C)C)C(=O)NCC(N)=O)Cc2ccc(F)cc2)NC(=O)[C@H](CC(N)=O)NC(=O)[C@H](CCC(N)=O)NC1=O (H-[Abu(4-yl)]YIQNC[N(4-F-Bzl)Gly]LG-NH2; thioether 1-6) | 45 | 9 | – | – | – | – | –
> 10 | > 10 | 0.15 | 3 | – | – | – | – | CC[C@H](C)[C@@H]1NC(=O)[C@H](Cc2ccc(O)cc2)NC(=O)[C@@H](N)CCSC[C@@H](C(=O)N(CCCO)CC(=O)N[C@@H](CC(C)C)C(=O)NCC(N)=O)NC(=O)[C@H](CC(N)=O)NC(=O)[C@H](CCC(N)=O)NC1=O (H-[Abu(4-yl)]YIQNC[X1]LG-NH2; thioether 1-6) | > 66.6 | > 66.6 | – | – | – | – | –
– | – | – | – | 334 | 8.84 | 2.91 | 85 to 115 | CC[C@H](C)[C@@H]1NC(=O)[C@H](Cc2ccc(O)cc2)NC(=O)[C@@H](N)CSSC[C@@H](C(=O)N2CCC[C@H]2C(=O)N[C@@H](CC(C)C)C(=O)NCC(N)=O)NC(=O)[C@H](CC(N)=O)NC(=O)[C@H](CCC(N)=O)NC1=O [OXYTOCIN] | – | – | 240 | inactive | inactive | 171 | inactive
